According to article PMC6072596 (Molecular cancer therapeutics, 2018):
“And” between values parts separate entries of the source, which are not always exact repeats. Equal values may be shown once.

Legend:
[1] = tested on: human glioma T98G cells; assay: Radiosurvival colony-forming ability; format: cell-based; conditions: compared with KU-60019
Outline: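 T98G human glioma cells came from ATCC and grew in DMEM with 10% FBS and penicillin-streptomycin at 37°C, 5% CO2. Cultures were kept no longer than 2 months and tested mycoplasma-negative. Radiosensitization was scored as colony-forming ability after irradiation, with a reference ATM inhibitor run alongside.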

[2] = tested on: GL261 orthotopic glioma; assay: Syngeneic orthotopic mouse glioma model GL261/C57bl6, survival with radiation; format: in vivo
[3] = tested on: ATM targets including p53-S15, KAP1-S824, and ATM auto-phosphorylation at S1981; assay: Western blotting of ATM target phosphorylation; format: cell-based; conditions: western blot
Outline: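 Mouse GL261 cells were irradiated (5 Gy) or not and exposed to test compound 0.3, 1 or 3 µM, or KU-60019 3 µM as reference ATM inhibitor, or neither. Extracts were western blotted for p-p53 S15 and p-KAP1 S824, with GAPDH or KAP1 as loading controls, using Dylight-800 anti-rabbit and Alexa Fluor-680 anti-mouse secondaries.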

[4] = tested on: human HCT116 colon carcinoma cells; assay: CFA radiosurvival of isogenic HCT116 cells; format: cell-based; conditions: HCT116 p53+/+ cells versus mutant p53 cells
[5] = Tolerability of AZ32 plus head irradiation in mice; format: in vivo; conditions: C57bl6 mice, AZ32 and 2×5 Gy conformal SARRP
[6] = tested on: mouse GL261 glioma cells; assay: Mitotic catastrophe triple staining; format: cell-based; conditions: 24 hr
Outline: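 GL261 cells on chamber slides (DMEM, 10% FBS, 37°C, 5% CO2) were treated with test compound 3 µM and/or 2 Gy, or left untreated. Fixed at 24 hr and immunostained for γ-H2AX, p-(S10)-histone H3 and cleaved caspase 3, with DAPI counterstain; confocal imaging. Triple-positive cells were counted as mitotic catastrophe and expressed as a fraction of all cells.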

[7] = tested on: U87/shp53 cells; assay: Live cell imaging of aberrant mitoses in U87/shp53 versus parental cells; format: cell-based, human; conditions: AZ32 3 µM, 5 Gy, time-lapse 16 hrs
Outline: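 U87 cells expressing H2B-mCherry and EGFP-Centrin2 were transduced with shp53 pLKO.1 puro or pBabe-puro, puromycin-selected and FACS-sorted mCherry+/EGFP+. They were grown 48–72 hr on glass-bottom dishes, given test compound 3 µM before 5 Gy, then imaged by spinning-disk confocal every 7 min from 2 hr post-IR for 16 hr. Aberrant mitoses were scored visually from chromatin and/or centrosome morphology.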

[8] = tested on: mouse GL261 cells; assay: Radiosurvival colony-forming assay, GL261; format: cell-based; conditions: AZ32 3 µM, 2 and 4 Gy
Outline: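 Clonogenic radiosurvival in mouse GL261 cells grown in DMEM with 10% FBS. Cells were diluted and plated, exposed to test compound 3 µM or not, and irradiated at 0, 2 or 4 Gy. After about 2 weeks, colonies were stained with crystal violet and those of more than 50 cells were counted.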

[9] = tested on: human glioma cell lines LN18, U1242, T98G, DBTRG, U87MG; assay: Radiosurvival of human glioma cell line panel with AZ32; format: cell-based; conditions: LN18, U1242, T98G (mutant p53), U87MG (wild-type p53)
[10] = Cell permeability; format: in vitro ADME
[11] = target: pS1981ATM (Homo sapiens, UniProt Q13315); assay: ATM cell assay; format: cell-based; conditions: read-out: pS1981ATM IC50 (ATM cell IC50)
[12] = target: ATR (Homo sapiens, UniProt Q13535); assay: Kinase selectivity, biochemical PIKK enzyme activity: ATR
ATR, sequence (Q13535 whole entry): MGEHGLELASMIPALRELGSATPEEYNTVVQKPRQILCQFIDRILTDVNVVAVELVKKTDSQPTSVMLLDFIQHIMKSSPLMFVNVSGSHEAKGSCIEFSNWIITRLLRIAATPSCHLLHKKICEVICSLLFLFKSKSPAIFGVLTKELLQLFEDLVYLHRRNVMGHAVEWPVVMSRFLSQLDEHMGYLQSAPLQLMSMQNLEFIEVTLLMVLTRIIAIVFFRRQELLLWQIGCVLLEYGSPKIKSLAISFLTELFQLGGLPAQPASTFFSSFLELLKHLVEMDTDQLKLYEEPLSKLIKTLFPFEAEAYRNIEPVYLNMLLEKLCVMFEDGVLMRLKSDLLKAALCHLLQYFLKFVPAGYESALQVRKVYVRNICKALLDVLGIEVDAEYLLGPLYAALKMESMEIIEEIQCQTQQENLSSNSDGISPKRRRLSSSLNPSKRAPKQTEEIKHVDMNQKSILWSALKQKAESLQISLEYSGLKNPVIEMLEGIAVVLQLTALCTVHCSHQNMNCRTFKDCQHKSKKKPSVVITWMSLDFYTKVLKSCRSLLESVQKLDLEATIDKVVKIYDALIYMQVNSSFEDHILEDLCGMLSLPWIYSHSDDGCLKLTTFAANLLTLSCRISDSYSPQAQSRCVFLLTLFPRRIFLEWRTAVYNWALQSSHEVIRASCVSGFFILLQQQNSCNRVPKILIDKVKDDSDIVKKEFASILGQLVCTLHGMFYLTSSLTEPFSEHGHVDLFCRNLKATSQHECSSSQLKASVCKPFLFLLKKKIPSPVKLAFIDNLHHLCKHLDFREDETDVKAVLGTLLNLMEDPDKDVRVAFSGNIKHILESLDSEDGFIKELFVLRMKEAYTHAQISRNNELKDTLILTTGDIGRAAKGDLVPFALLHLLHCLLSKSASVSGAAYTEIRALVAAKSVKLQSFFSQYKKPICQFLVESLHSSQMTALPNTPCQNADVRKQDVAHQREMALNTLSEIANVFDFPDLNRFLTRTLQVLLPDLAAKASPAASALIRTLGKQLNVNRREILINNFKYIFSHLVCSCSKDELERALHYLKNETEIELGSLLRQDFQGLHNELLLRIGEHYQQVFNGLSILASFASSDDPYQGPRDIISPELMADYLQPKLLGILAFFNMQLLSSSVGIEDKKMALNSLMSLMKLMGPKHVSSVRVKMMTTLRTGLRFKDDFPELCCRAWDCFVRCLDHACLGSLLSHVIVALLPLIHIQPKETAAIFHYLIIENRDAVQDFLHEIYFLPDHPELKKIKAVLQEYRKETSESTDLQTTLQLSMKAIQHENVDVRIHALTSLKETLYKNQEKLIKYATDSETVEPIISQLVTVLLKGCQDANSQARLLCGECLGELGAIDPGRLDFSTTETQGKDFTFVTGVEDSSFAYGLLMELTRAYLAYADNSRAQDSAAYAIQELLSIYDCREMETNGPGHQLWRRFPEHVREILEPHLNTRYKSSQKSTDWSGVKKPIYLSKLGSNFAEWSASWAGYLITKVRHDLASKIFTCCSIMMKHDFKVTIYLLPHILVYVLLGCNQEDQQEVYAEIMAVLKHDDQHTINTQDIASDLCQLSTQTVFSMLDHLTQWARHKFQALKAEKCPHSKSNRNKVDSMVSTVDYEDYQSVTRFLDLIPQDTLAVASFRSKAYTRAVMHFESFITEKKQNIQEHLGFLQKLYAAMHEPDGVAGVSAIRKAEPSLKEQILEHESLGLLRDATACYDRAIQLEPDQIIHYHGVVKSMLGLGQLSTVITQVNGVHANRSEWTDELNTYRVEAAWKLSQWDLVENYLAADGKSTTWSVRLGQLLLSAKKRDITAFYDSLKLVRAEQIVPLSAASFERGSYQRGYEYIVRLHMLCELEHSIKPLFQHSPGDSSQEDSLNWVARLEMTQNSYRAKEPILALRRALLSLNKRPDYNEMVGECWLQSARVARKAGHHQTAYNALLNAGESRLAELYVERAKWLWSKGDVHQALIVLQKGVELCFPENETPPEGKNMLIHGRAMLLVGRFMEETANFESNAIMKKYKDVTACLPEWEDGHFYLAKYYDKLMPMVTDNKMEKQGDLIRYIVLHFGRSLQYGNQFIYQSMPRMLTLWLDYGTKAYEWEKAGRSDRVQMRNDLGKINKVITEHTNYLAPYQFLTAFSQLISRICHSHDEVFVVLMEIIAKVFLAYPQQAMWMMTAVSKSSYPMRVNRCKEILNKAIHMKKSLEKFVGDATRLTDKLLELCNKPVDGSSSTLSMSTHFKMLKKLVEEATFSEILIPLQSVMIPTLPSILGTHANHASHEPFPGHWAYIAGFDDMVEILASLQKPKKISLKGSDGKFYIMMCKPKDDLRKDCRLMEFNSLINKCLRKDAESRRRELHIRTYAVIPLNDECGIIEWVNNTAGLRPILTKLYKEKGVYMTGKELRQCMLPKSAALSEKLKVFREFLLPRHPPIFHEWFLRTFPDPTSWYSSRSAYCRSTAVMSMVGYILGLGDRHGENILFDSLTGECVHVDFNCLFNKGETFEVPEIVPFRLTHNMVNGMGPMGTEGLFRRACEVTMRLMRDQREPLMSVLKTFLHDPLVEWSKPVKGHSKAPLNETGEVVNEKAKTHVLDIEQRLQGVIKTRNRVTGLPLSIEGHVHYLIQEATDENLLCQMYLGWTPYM
ATR, sequence (Q8WXE1 whole entry partner): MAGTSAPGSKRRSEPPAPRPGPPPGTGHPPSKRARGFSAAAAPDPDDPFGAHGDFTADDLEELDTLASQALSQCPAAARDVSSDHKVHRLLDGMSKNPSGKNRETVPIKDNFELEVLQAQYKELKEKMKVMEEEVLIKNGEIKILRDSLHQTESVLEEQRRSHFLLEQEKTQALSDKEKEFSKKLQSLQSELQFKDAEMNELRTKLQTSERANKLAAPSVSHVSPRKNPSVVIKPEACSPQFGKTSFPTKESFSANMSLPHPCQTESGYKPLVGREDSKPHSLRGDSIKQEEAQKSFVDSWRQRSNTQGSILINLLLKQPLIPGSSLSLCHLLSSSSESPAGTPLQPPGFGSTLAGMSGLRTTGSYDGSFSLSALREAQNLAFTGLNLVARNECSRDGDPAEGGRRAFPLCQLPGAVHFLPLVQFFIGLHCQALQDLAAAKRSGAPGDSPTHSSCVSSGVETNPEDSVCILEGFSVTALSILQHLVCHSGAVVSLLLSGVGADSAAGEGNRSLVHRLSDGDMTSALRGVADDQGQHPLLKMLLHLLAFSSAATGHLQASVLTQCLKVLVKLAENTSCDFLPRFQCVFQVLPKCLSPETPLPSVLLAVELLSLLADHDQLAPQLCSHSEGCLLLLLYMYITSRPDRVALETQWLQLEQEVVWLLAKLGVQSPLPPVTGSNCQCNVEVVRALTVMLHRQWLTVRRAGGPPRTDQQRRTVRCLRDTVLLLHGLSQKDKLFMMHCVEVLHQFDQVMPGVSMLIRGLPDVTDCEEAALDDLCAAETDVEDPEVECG

[13] = tested on: human HCT116 colon carcinoma cells; assay: Aberrant mitoses in isogenic HCT116 cells; format: cell-based; conditions: HCT116 p53−/− cells
[14] = tested on: U87/shp53 cells; assay: Radiosensitization of U87/shp53 versus parental U87/puro cells; format: cell-based, human; conditions: AZ32 3 µM
[15] = Mouse oral exposure: plasma and brain; format: in vivo; conditions: from Kpuu of Table 1
[16] = tested on: intracranial NCI-H2228 (BM) tumors; assay: NCI-H2228 non-small cell lung cancer brain metastasis model, survival; format: in vivo, mouse; conditions: nude mice, AZ32 50 mg/kg BID
Outline: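 Luciferase-expressing NCI-H2228 lung cancer cells, grown in DMEM with 10% FBS, were implanted in the brains of nude mice. Mice were randomized to vehicle, radiation alone, test compound 50 mg/kg BID alone, or test compound plus radiation. Tumours were tracked by bioluminescence imaging and survival was followed.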

[17] = tested on: pp53 (S15), pKAP1 (S824) in mouse glioma GL261 cells; assay: Western blotting of DDR in GL261 cells; format: cell-based; conditions: 5 Gy, AZ32 0.3, 1 or 3 µM
Outline: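 Mouse GL261 glioma cells, grown in DMEM with 10% FBS, got 5 Gy or no irradiation plus test compound (0.3, 1 or 3 µM), reference ATM inhibitor (3 µM) or neither. Extracts were western blotted for p-p53 Ser15 and p-KAP1 Ser824, with GAPDH or KAP1 as loading controls. Detection used Dylight-800 anti-rabbit and Alexa Fluor-680 anti-mouse secondaries.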

COCc1ccc(-c2ccc3ncc(C(N)=O)c(N[C@H](C)C4CCOCC4)c3c2)cn1 [AZ31, 6-[6-(methoxymethyl)-3-pyridinyl]-4-([(1R)-1-(tetrahydro-2H-pyran-4-yl)ethyl]amino)-3-quinolinecarboxamide]
Radiosensitization by colony-forming ability [1]: radiosensitized cells to a similar extent as KU-60019
Radiosensitization of GL261 tumors ([2]; administered orally, prolonged low radiation dose treatment schedule): unable to significantly radiosensitize tumors
Block of phosphorylation of ATM targets ([3]; p53-S15, KAP1-S824, ATM S1981): effectively blocked phosphorylation
Potency compared to KU-60019 in blocking ATM target phosphorylation ([3]; lanes 2–6): at least 10 fold

CNC(=O)c1ccc(-c2cnc3cnc(-c4ccccc4)cn23)cc1 [AZ32]
Sensitivity to AZ32 and radiation by CFA [4]: more sensitive to AZ32 and radiation compared to mutant p53 cells
Radiation toxicity [5]: did not notice any radiation toxicity
Triple+ cells (mitotic catastrophe) of all cells ([6]; AZ32 3 µM and radiation 2 Gy): 4%
Mitotic catastrophe in AZ32+IR over IR alone ([6]; AZ32 3 µM, 2 Gy): 4 fold
Aberrant mitoses in shp53 cells relative to parental cells [7]: 4.2 fold and ~ 4 fold
Radiosensitization in radiosurvival colony-forming assay [8]: became more radiosensitive
Radiosensitization of human glioma cell line panel [9]: all radiosensitized in vitro
Cell permeability [10]: high cell permeability
IC50 [11]: 310 nM
Survival versus radiation alone ([2]; AZ32 200 mg/kg p.o. QD, whole-head 137-Cs irradiation 4×2.5 Gy): significantly (p = 0.019) prolonged the survival
Selectivity over ATR [12]: adequate selectivity over ATR
Aberrant mitoses and polyploidy cells on addition of AZ32 before IR [13]: almost a doubling of aberrant mitoses and polyploidy cells
Sensitivity of U87/shp53 cells to AZ32 radiosensitization relative to parental cells [14]: 2–4 fold
Enhancement of BBB penetration over AZ31 [15]: 8.7 fold
Survival of mice, AZ32 in combination with radiation [16]: survived much longer than mice in the radiation alone or AZ32 alone groups
Block of phosphorylation of p53 and KAP-1 after radiation [17]: blocked the phosphorylation of p53 and KAP-1 after radiation

C[C@@H]1CN(CC(=O)Nc2ccc3c(c2)Cc2cccc(-c4cc(=O)cc(N5CCOCC5)o4)c2S3)C[C@H](C)O1 [KU-60019, reference compound]
Radiosensitization of GL261 tumors ([2]; administered intra-tumorally by CED immediately prior to radiation): radiosensitized by KU-60019 (p = 0.0001)
